Reference: ChEMBL document CHEMBL1136298, “Synthesis of novel C2 and C2-C8 linked pyrrolo[2,1-c][1,4]benzodiazepine-naphthalimide hybrids as DNA-binding agents” (2003)

What was measured:
MCF7 = assay: In vitro anticancer activity against breast MCF-7 cell line; format: functional, Homo sapiens
Procedure, shortened: (§1)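 Primary screen in a three-cell-line panel of MCF7 (breast), NCI-H460 (lung) and SF-268 (CNS), with each compound tested as one dose at 10⁻⁴ molar.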

SNB-19 = assay: In vitro cytotoxic activity against central nervous system (CNS) SNB-19 cell line; format: functional; conditions: Homo sapiens
T47D = assay: In vitro cytotoxic activity against breast T-47D cell line; format: functional; conditions: Homo sapiens
CCRF-CEM = assay: In vitro cytotoxic activity against leukemia CCRF-CEM cell line; format: functional; conditions: Homo sapiens
NCI-H460 = assay: In vitro anticancer activity against lung NCI-H460 cell line; format: functional, Homo sapiens; procedure, shortened: as §1
HL-60 = assay: In vitro cytotoxic activity against HL60 (TB) cell line; format: functional; conditions: Homo sapiens
SF-268 = assay: In vitro anticancer activity against SF-268 (CNS) cell line; format: functional, Homo sapiens; procedure, shortened: as §1
SR = assay: In vitro cytotoxic activity against SR cell line; format: functional; conditions: Homo sapiens
MOLT-4 = assay: In vitro cytotoxic activity against MOLT-4 cell line; conditions: Homo sapiens

Row | SMILES | Activity (MCF7) [%] | GI50 (SNB-19) [nM] | GI50 (T47D) [nM] | GI50 (CCRF-CEM) [nM] | Activity (NCI-H460) [%] | GI50 (HL-60) [nM] | Activity (SF-268) [%] | GI50 (SR) [nM] | GI50 (MOLT-4) [nM]
1 | COc1cc2c(cc1OCc1ccccc1)N=C[C@@H]1C/C(=C\C(=O)NCCCN3C(=O)c4cccc5cccc(c45)C3=O)CN1C2=O | 0 | 80 | 34 | 62 | 0 | 91 | 1 | < 10 | 55
2 | COc1cc2c(cc1OCc1ccccc1)N=C[C@@H]1C/C(=C\C(=O)NCCN3C(=O)c4cccc5cccc(c45)C3=O)CN1C2=O | 89 | – | – | – | 101 | – | 95 | – | –
3 | COc1cc2c(cc1OCCCN1C(=O)c3cccc4cccc(c34)C1=O)N=C[C@@H]1C/C(=C\C(=O)NCCCN3C(=O)c4cccc5cccc(c45)C3=O)CN1C2=O | 86 | – | – | – | 102 | – | 97 | – | –
